{"source": "ChEMBL document CHEMBL2331363", "about": "“Synthesis of a 2,4,6-trisubstituted 5-cyano-pyrimidine library and evaluation of its immunosuppressive activity in a Mixed Lymphocyte Reaction assay” (Bioorg Med Chem, 2013)", "key": {"[1]": {"target": "Tyrosine-protein kinase JAK1 (Homo sapiens) (UniProt P23458)", "sequence (P23458 whole entry)": "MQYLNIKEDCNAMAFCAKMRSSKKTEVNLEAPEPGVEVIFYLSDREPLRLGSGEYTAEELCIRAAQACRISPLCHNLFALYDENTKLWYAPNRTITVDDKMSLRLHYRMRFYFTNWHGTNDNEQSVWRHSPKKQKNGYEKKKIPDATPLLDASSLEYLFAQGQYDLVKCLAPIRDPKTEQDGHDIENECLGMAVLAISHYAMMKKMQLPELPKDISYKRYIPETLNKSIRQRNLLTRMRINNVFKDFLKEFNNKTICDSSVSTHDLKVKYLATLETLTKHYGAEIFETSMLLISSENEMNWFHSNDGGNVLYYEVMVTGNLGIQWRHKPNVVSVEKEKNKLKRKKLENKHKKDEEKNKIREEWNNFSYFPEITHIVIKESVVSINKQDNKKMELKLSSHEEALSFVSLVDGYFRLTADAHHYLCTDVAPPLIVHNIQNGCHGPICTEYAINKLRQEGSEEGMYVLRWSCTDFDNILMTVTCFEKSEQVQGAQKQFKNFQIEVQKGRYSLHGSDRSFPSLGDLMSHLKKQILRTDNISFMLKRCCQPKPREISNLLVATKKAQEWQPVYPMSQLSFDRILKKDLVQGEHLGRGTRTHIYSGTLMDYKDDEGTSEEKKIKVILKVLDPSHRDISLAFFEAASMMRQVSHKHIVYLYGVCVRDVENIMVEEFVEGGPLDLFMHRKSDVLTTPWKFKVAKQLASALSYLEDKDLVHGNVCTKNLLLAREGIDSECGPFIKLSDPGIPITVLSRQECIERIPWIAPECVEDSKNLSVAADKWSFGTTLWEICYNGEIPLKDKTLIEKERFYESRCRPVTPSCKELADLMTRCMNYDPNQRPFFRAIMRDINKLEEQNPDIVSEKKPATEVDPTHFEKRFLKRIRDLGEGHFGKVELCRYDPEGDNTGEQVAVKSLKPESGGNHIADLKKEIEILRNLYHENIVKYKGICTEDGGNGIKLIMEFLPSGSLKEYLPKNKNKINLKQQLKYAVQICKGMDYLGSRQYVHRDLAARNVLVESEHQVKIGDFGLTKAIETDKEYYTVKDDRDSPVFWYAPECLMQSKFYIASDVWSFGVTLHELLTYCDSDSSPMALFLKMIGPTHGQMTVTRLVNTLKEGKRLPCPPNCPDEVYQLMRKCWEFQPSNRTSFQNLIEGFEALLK", "test": "Binding affinity to JAK1 (unknown origin) at 10 uM relative to control"}, "[2]": {"target": "T1, Inhibitor of nuclear factor kappa-B kinase subunit alpha (Homo sapiens) (UniProt O15111)", "T1 sequence (whole entry)": "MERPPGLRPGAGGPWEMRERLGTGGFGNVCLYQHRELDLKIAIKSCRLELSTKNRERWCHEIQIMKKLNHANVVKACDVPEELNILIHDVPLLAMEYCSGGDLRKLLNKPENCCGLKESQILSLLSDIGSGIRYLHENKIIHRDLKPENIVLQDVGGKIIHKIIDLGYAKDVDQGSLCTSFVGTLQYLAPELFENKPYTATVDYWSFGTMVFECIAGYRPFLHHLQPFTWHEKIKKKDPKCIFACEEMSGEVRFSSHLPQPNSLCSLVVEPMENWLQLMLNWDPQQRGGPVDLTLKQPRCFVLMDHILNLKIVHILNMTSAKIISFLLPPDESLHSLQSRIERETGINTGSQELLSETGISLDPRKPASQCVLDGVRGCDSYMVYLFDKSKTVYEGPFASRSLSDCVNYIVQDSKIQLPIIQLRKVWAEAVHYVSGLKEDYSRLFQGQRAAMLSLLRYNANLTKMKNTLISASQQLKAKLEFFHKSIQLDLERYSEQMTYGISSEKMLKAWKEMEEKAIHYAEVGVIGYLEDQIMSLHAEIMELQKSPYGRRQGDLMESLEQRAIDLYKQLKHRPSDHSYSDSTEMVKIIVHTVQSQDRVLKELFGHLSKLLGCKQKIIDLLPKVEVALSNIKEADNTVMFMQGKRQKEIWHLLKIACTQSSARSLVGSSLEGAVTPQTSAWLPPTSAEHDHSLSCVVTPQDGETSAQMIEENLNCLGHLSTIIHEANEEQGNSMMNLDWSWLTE", "test": "Binding affinity to IKKalpha (unknown origin) at 10 uM relative to control"}, "[3]": {"target": "Ribosomal protein S6 kinase alpha-6 (Homo sapiens) (UniProt Q9UK32)", "sequence (Q9UK32 whole entry)": "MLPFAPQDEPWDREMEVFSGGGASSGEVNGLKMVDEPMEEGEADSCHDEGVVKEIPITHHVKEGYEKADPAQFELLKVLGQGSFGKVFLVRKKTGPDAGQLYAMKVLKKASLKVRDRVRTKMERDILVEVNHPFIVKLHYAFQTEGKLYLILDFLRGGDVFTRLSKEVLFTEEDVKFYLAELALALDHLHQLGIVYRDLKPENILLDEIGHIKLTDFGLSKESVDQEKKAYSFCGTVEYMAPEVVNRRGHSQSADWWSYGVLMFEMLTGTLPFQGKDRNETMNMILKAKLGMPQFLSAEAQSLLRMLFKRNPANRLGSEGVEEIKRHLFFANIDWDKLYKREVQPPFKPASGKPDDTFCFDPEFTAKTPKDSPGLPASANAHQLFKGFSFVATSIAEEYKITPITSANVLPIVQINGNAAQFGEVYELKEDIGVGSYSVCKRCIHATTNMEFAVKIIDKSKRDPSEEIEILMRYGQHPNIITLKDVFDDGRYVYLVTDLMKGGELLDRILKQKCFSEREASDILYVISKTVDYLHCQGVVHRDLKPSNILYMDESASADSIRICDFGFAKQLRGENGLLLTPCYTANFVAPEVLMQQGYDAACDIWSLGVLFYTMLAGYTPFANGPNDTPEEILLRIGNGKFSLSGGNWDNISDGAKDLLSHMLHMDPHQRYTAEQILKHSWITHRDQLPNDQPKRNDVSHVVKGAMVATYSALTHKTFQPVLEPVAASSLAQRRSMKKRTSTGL", "test": "Binding affinity to RSK4 (unknown origin) at 10 uM relative to control"}, "[4]": {"target": "Serine/threonine-protein kinase B-raf (Homo sapiens) (UniProt P15056)", "sequence (P15056 whole entry)": "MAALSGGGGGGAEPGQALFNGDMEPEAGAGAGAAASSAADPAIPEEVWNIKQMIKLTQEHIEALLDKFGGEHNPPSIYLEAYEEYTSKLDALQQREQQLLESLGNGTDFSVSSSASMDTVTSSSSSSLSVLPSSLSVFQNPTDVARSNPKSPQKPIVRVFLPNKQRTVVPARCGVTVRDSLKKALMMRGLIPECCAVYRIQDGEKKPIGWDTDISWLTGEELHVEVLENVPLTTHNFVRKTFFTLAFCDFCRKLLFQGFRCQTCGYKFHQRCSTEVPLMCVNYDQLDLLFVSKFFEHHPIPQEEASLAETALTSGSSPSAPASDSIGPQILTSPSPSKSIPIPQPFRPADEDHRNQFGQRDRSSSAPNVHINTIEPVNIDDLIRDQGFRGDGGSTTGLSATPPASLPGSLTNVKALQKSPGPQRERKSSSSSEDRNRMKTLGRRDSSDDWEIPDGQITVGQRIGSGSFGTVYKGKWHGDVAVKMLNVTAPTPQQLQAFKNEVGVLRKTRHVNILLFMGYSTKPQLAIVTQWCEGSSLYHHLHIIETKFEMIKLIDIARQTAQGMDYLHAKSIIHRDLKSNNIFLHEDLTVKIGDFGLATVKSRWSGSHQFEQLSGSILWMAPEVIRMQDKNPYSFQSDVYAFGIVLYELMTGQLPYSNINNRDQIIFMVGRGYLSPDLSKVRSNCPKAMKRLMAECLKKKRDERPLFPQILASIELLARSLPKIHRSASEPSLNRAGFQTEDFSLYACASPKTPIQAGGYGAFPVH", "test": "Binding affinity to BRAF (unknown origin) at 10 uM relative to control"}, "[5]": {"target": "T2, Receptor-interacting serine/threonine-protein kinase 4 (Homo sapiens) (UniProt P57078)", "T2 sequence (whole entry)": "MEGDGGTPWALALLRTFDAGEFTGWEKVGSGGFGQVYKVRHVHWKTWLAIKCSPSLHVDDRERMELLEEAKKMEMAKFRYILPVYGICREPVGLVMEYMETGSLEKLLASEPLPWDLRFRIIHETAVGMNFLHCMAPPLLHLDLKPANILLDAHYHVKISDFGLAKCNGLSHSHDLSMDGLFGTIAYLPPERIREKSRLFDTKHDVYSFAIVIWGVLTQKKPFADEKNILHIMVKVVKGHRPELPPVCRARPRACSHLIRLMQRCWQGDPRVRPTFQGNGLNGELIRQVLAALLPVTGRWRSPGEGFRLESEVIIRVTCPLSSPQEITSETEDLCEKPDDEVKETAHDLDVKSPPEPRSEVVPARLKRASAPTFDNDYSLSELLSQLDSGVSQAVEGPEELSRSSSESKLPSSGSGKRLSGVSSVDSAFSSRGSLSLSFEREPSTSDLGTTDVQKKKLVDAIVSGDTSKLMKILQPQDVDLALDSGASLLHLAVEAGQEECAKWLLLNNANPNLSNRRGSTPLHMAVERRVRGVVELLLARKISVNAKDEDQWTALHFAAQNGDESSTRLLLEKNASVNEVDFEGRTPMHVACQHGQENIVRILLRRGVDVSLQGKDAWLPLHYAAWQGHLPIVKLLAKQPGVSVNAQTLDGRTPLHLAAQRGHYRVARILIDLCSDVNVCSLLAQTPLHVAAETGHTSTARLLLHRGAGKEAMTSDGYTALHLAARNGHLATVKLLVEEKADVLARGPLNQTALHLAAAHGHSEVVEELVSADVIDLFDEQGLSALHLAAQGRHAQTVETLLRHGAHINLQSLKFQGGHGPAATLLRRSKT", "test": "Binding affinity to RIPK4 (unknown origin) at 10 uM relative to control"}, "[6]": {"system": "Serine/threonine-protein kinase B-raf (Homo sapiens), P15056 [V600E]", "sequence (P15056 whole entry V600E)": "as the sequence (P15056 whole entry) above, with V600E counted along it", "test": "Binding affinity to BRAF V600E mutant (unknown origin) at 10 uM relative to control"}, "[7]": {"test": "Immunosuppressive activity in human RPMI1788 cells cocultured with human PBMC assessed as inhibition of [3H]thymidine incorporation incubated for 6 days prior to [3H]thymidine addition measured after 18 hrs by liquid scintillation counting", "type": "functional, cell-based", "conditions": "RPMI-1788", "summary_of_the_method": "(§1)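 Effector PBMCs from heparinized healthy-donor blood were isolated over Lymphoprep and held at 1.2 × 10⁶ cells/mL in RPMI-1640 with 10% heat-inactivated FCS. Mitomycin-treated stimulator cells were at 0.45 × 10⁶ cells/mL. Cells were mixed with diluted compound and cultured at 37 °C, 5% CO₂. (methyl-³H)thymidine was added for the final 18 h, and filter-harvested cpm were counted by scintillation. Compounds were screened at one concentration, then dose-response IC₅₀ was determined. Values are means of two independent experiments.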"}, "[8]": {"target": "T3, Inhibitor of nuclear factor kappa-B kinase subunit beta (Homo sapiens) (UniProt O14920)", "T3 sequence (whole entry)": "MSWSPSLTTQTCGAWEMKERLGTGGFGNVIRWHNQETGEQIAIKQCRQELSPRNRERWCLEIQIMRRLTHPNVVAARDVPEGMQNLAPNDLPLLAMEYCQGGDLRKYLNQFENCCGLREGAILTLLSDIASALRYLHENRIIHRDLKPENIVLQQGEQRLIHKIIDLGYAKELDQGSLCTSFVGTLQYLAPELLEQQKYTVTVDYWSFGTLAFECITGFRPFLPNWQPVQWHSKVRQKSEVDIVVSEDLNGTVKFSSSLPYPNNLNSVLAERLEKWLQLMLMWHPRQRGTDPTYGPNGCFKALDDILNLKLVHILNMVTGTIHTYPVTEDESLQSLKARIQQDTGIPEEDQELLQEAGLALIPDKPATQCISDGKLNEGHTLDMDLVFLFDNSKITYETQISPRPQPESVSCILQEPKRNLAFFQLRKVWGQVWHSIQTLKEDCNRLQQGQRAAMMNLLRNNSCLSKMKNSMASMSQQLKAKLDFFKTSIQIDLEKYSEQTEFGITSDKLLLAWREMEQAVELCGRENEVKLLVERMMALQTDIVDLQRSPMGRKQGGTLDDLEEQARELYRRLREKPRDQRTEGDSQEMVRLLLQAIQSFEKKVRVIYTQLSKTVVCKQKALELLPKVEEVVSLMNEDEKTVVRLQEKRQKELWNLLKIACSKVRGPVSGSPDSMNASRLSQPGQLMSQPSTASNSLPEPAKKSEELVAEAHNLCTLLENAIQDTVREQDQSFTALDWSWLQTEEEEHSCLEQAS", "test": "Binding affinity to IKKbeta (unknown origin) at 10 uM relative to control"}, "[9]": {"test": "Cytotoxicity against human Jurkat T cells after 48 hrs by WST1 assay", "type": "cell-based", "summary_of_the_method": "(§2)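 Jurkat T cells were seeded at 5.10⁴ cells per well and exposed to serial compound dilutions for 48 h at 37 °C and 5% CO₂. Part of the medium was removed, WST-1 tetrazolium salt was added, and cells were incubated further. Absorbance was read at 450 nm. Results are % cytotoxicity at each concentration, with CC₅₀ calculated.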"}, "[10]": {"test": "Immunosuppressive activity in human RPMI1788 cells cocultured with human PBMC assessed as inhibition of [3H]thymidine incorporation at 10 uM incubated for 6 days prior to [3H]thymidine addition measured after 18 hrs by liquid scintillation counting", "type": "functional", "conditions": "RPMI-1788", "summary_of_the_method": "as §1"}, "[11]": {"test": "Growth inhibition of human Jurkat T cells at 10 uM after 48 hrs by WST1 assay", "type": "cell-based", "summary_of_the_method": "as §2"}, "[12]": {"target": "Serine/threonine-protein kinase mTOR (Homo sapiens) (UniProt P42345)", "test": "Inhibition of mTOR (unknown origin) at 10 uM"}, "[13]": {"target": "Serine/threonine-protein kinase 10 (Homo sapiens) (UniProt O94804)", "sequence (O94804 whole entry, looked up)": "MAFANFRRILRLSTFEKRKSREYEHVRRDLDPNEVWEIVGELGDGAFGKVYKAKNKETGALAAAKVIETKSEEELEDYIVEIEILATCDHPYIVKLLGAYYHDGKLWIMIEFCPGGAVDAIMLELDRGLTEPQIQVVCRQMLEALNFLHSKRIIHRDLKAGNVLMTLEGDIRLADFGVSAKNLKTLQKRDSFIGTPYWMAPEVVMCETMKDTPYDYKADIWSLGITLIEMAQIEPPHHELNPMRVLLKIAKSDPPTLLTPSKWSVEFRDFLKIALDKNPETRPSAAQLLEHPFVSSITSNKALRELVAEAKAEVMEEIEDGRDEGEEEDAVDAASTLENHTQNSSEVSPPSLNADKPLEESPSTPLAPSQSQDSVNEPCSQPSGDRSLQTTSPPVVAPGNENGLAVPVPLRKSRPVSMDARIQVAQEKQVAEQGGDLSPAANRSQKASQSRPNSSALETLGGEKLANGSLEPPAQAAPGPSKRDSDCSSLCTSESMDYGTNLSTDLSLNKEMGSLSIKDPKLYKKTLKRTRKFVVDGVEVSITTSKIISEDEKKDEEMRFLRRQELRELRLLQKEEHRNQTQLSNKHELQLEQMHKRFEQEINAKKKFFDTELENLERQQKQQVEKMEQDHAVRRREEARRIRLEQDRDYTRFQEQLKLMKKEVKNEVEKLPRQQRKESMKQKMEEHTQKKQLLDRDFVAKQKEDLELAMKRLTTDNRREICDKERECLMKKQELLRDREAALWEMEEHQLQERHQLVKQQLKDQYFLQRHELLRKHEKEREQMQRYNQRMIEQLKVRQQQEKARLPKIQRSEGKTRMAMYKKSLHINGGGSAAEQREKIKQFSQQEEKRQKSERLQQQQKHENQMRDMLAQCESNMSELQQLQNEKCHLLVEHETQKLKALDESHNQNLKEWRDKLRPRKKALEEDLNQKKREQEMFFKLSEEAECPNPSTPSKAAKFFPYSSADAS", "test": "Binding affinity to LOK (unknown origin) at 10 uM relative to control"}}}
{"smiles": "COc1ccc(-c2nc(SCc3ccccc3)nc(N3CCOCC3)c2C#N)cc1", "values": [{"measurement": "Activity", "setting": "[1]", "value": 39, "unit": "%"}, {"measurement": "Activity", "setting": "[2]", "value": 44, "unit": "%"}, {"measurement": "Activity", "setting": "[3]", "value": 35, "unit": "%"}, {"measurement": "Activity", "setting": "[4]", "value": 34, "unit": "%"}, {"measurement": "Activity", "setting": "[5]", "value": 43, "unit": "%"}, {"measurement": "Activity", "setting": "[6]", "value": 28, "unit": "%"}, {"measurement": "IC50", "setting": "[7]", "value": 1.6, "unit": "µM"}, {"measurement": "Activity", "setting": "[8]", "value": 48, "unit": "%"}, {"measurement": "CC50 at 48 h", "setting": "[9]", "value": "> 10", "unit": "µM"}, {"measurement": "inhibition at 10 µM", "setting": "[10]", "value": 90, "unit": "%"}, {"measurement": "inhibition at 48 h, 10 µM", "setting": "[11]", "value": 10, "unit": "%"}, {"measurement": "inhibition", "setting": "[12]", "value": 10, "unit": "%"}, {"measurement": "Activity", "setting": "[13]", "value": 45, "unit": "%"}]}
